ChEMBL document CHEMBL1141655, “Structure-activity relationships of Bak derived peptides: affinity and specificity modulations by amino acid replacement” (Eur J Med Chem, 2008)

Experiments:
[1] = Selectivity ratio of EC50 for recombinant Bcl-2 to EC50 for recombinant Bcl-XL
[2] = molecular target: Apoptosis regulator Bcl-2 (Homo sapiens, UniProt P10415); assay: Binding affinity to recombinant Bcl-2 expressed in Escherichia coli BL21 by fluorescence polarization assay
In short: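 GST-Bcl-2 lacking C-terminal 21 residues, glutathione-resin purified, dialysed into 20 mM phosphate pH 7.4, 1 mM EDTA, 50 mM NaCl. Competition FP: fluorescein N-terminal Bak BH3 probe 15 nM, protein 1 µM, peptide final 10^-9 to 10^-4 M with 0.05% pluronic acid; 30 min room temperature; ex 485/em 535 nm, mP. EC50 from sigmoidal dose-response, n = 2, triplicate.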

Bcl-2-like protein 1 = Bcl-2-like protein 1 (Homo sapiens, UniProt Q07817); assay: Binding affinity to recombinant Bcl-XL expressed in Escherichia coli BL21 by fluorescence polarization assay
Chain of Bcl-2-like protein 1 (Q07817 whole entry): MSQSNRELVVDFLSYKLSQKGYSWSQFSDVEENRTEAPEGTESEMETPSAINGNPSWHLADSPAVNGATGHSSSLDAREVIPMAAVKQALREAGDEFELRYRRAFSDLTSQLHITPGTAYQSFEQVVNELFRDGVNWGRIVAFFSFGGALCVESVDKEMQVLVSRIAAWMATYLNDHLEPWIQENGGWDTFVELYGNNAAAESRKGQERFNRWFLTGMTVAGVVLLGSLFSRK

Chain of Apoptosis regulator Bcl-2 (P10415 whole entry): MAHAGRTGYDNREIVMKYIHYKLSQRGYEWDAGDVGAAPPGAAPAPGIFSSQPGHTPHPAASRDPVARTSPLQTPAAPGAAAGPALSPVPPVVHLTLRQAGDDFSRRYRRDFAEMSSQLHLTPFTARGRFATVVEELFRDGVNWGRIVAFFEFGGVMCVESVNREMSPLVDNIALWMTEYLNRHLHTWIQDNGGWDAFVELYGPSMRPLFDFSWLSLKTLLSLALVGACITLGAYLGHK

| Ratio EC50 [1] | EC50 [2] | EC50 (Bcl-2-like protein 1) | Compound |
| --- | --- | --- | --- |
| 133 | 17 µM | 0.127 µM | CC[C@H](C)[C@H](NC(=O)[C@H](C)NC(=O)[C@H](Cc1ccc2ccccc2c1)NC(=O)[C@H](CCC(N)=O)NC(=O)[C@H](CCCNC(=N)N)NC(=O)CNC(=O)[C@@H](NC(=O)[C@H](CCC(N)=O)NC(=O)CN)C(C)C)C(=O)N[C@H](C(=O)NCC(=O)N[C@@H](CC(=O)O)C(=O)N[C@@H](CC(=O)O)C(=O)N[C@H](C(=O)N[C@@H](CC(N)=O)C(=O)N[C@@H](CCCNC(=N)N)C(=O)O)[C@@H](C)CC)[C@@H](C)CC |
|  | 29.9 µM | 1.43 µM | CC[C@H](C)[C@H](NC(=O)[C@H](C)NC(=O)[C@H](CCSC)NC(=O)[C@H](CCC(N)=O)NC(=O)[C@H](CCCN=C(N)N)NC(=O)CNC(=O)[C@@H](NC(=O)[C@H](CCC(N)=O)NC(=O)CN)C(C)C)C(=O)N[C@H](C(=O)NCC(=O)N[C@@H](CC(=O)O)C(=O)N[C@@H](CC(=O)O)C(=O)N[C@H](C(=O)N[C@@H](CC(N)=O)C(=O)N[C@@H](CCCN=C(N)N)C(=O)O)[C@@H](C)CC)[C@@H](C)CC |
| 21 |  |  | CC[C@H](C)[C@H](NC(=O)[C@H](C)NC(=O)[C@H](CCSC)NC(=O)[C@H](CCC(N)=O)NC(=O)[C@H](CCCNC(=N)N)NC(=O)CNC(=O)[C@@H](NC(=O)[C@H](CCC(N)=O)NC(=O)CN)C(C)C)C(=O)N[C@H](C(=O)NCC(=O)N[C@@H](CC(=O)O)C(=O)N[C@@H](CC(=O)O)C(=O)N[C@H](C(=O)N[C@@H](CC(N)=O)C(=O)N[C@@H](CCCNC(=N)N)C(=O)O)[C@@H](C)CC)[C@@H](C)CC |
| 7 | 2.8 µM | 0.375 µM | CC[C@H](C)[C@H](NC(=O)[C@H](C)NC(=O)[C@H](CC(C)C)NC(=O)[C@H](CCC(N)=O)NC(=O)[C@H](CCCNC(=N)N)NC(=O)CNC(=O)[C@@H](NC(=O)[C@H](CCC(N)=O)NC(=O)CN)C(C)C)C(=O)N[C@@H](Cc1c[nH]c2ccccc12)C(=O)NCC(=O)N[C@@H](CC(=O)O)C(=O)N[C@@H](CC(=O)O)C(=O)N[C@H](C(=O)N[C@@H](CC(N)=O)C(=O)N[C@@H](CCCNC(=N)N)C(=O)O)[C@@H](C)CC |
| 17 |  |  | CC[C@H](C)[C@H](NC(=O)[C@H](C)NC(=O)[C@H](CC(C)C)NC(=O)[C@H](CCC(N)=O)NC(=O)[C@H](CCCNC(=N)N)NC(=O)CNC(=O)[C@@H](NC(=O)[C@H](CCC(N)=O)NC(=O)CN)C(C)C)C(=O)N[C@@H](Cc1ccc(-c2ccccc2)cc1)C(=O)NCC(=O)N[C@@H](CC(=O)O)C(=O)N[C@@H](CC(=O)O)C(=O)N[C@H](C(=O)N[C@@H](CC(N)=O)C(=O)N[C@@H](CCCNC(=N)N)C(=O)O)[C@@H](C)CC |
| 17 | 6.13 µM | 0.35 µM | CC[C@H](C)[C@H](NC(=O)[C@H](C)NC(=O)[C@H](CC(C)C)NC(=O)[C@H](CCC(N)=O)NC(=O)[C@H](CCCNC(=N)N)NC(=O)CNC(=O)[C@H](Cc1ccc2ccccc2c1)NC(=O)[C@H](CCC(N)=O)NC(=O)CN)C(=O)N[C@H](C(=O)NCC(=O)N[C@@H](CC(=O)O)C(=O)N[C@@H](CC(=O)O)C(=O)N[C@H](C(=O)N[C@@H](CC(N)=O)C(=O)N[C@@H](CCCNC(=N)N)C(=O)O)[C@@H](C)CC)[C@@H](C)CC |
| 11 |  |  | CCCC[C@H](NC(=O)[C@H](CCC(N)=O)NC(=O)CN)C(=O)NCC(=O)N[C@@H](CCCNC(=N)N)C(=O)N[C@@H](CCC(N)=O)C(=O)N[C@@H](CC(C)C)C(=O)N[C@@H](C)C(=O)N[C@H](C(=O)N[C@H](C(=O)NCC(=O)N[C@@H](CC(=O)O)C(=O)N[C@@H](CC(=O)O)C(=O)N[C@H](C(=O)N[C@@H](CC(N)=O)C(=O)N[C@@H](CCCNC(=N)N)C(=O)O)[C@@H](C)CC)[C@@H](C)CC)[C@@H](C)CC |
| 30 | 1.14 µM | 0.038 µM | CC[C@H](C)[C@H](NC(=O)[C@H](C)NC(=O)[C@H](CC(C)C)NC(=O)[C@H](CCC(N)=O)NC(=O)[C@H](CCCNC(=N)N)NC(=O)CNC(=O)[C@@H](NC(=O)[C@H](CCC(N)=O)NC(=O)CN)C(C)C)C(=O)N[C@H](C(=O)NCC(=O)N[C@@H](CC(=O)O)C(=O)N[C@@H](CC(=O)O)C(=O)N[C@@H](Cc1ccc(Cl)cc1)C(=O)N[C@@H](CC(N)=O)C(=O)N[C@@H](CCCNC(=N)N)C(=O)O)[C@@H](C)CC |
|  | 0.757 µM | 0.071 µM | CCCC[C@H](NC(=O)[C@H](CCC(N)=O)NC(=O)CN)C(=O)NCC(=O)N[C@@H](CCCN=C(N)N)C(=O)N[C@@H](CCC(N)=O)C(=O)N[C@@H](CC(C)C)C(=O)N[C@@H](C)C(=O)N[C@H](C(=O)N[C@H](C(=O)NCC(=O)N[C@@H](CC(=O)O)C(=O)N[C@@H](CC(=O)O)C(=O)N[C@H](C(=O)N[C@@H](CC(N)=O)C(=O)N[C@@H](CCCN=C(N)N)C(=O)O)[C@@H](C)CC)[C@@H](C)CC)[C@@H](C)CC |
|  | 20.7 µM | 1.25 µM | CC[C@H](C)[C@H](NC(=O)[C@H](C)NC(=O)[C@H](CC(C)C)NC(=O)[C@H](CCC(N)=O)NC(=O)[C@H](CCCN=C(N)N)NC(=O)CNC(=O)[C@@H](NC(=O)[C@H](CCC(N)=O)NC(=O)CN)C(C)C)C(=O)N[C@@H](Cc1ccc(-c2ccccc2)cc1)C(=O)NCC(=O)N[C@@H](CC(=O)O)C(=O)N[C@@H](CC(=O)O)C(=O)N[C@H](C(=O)N[C@@H](CC(N)=O)C(=O)N[C@@H](CCCN=C(N)N)C(=O)O)[C@@H](C)CC |
|  |  | 0.159 µM | CC[C@H](C)[C@H](NC(=O)[C@H](C)NC(=O)[C@H](CC(C)C)NC(=O)[C@H](CCC(N)=O)NC(=O)[C@H](CCCN=C(N)N)NC(=O)CNC(=O)[C@@H](NC(=O)[C@H](CCC(N)=O)NC(=O)CN)C(C)C)C(=O)N[C@H](C(=O)NCC(=O)N[C@@H](CC(=O)O)C(=O)N[C@@H](CC(=O)O)C(=O)N[C@@H](Cc1ccc(O)cc1)C(=O)N[C@@H](CC(N)=O)C(=O)N[C@@H](CCCN=C(N)N)C(=O)O)[C@@H](C)CC |
| 13 | 8.02 µM | 0.594 µM | CC[C@H](C)[C@H](NC(=O)[C@H](C)NC(=O)[C@H](CC(C)C)NC(=O)[C@H](CCC(N)=O)NC(=O)[C@H](CCCNC(=N)N)NC(=O)CNC(=O)[C@@H](NC(=O)[C@H](CCC(N)=O)NC(=O)CN)C(C)C)C(=O)N[C@H](C(=O)NCC(=O)N[C@@H](CC(=O)O)C(=O)N[C@@H](CC(=O)O)C(=O)N[C@@H](Cc1ccc([N+](=O)[O-])cc1)C(=O)N[C@@H](CC(N)=O)C(=O)N[C@@H](CCCNC(=N)N)C(=O)O)[C@@H](C)CC |
